# Laboratory results as given in paper PMC11027041 (RSC Advances, 2024).
# Experiments:
# UO-31 = experiment: NCI-60 antiproliferative screening; type: cell-based; conditions: Homo sapiens, UO-31, read-out: percent inhibition
# SK-MEL-2 = experiment: NCI-60 antiproliferative screening; type: cell-based; conditions: Homo sapiens, SK-MEL-2, read-out: percent inhibition
# MCF7 = experiment: NCI-60 antiproliferative screening; type: cell-based; conditions: Homo sapiens, MCF7, read-out: percent inhibition
# NCI/ADR-RES = experiment: NCI-60 antiproliferative screening; type: cell-based; conditions: Homo sapiens, read-out: percent inhibition
# SW-620 = experiment: NCI-60 antiproliferative screening; type: cell-based; conditions: Homo sapiens, SW-620, read-out: percent inhibition
# OVCAR-5 = experiment: NCI-60 antiproliferative screening; type: cell-based; conditions: Homo sapiens, OVCAR-5, read-out: percent inhibition
# HL60 = experiment: NCI-60 antiproliferative screening; type: cell-based; conditions: Homo sapiens, HL-60, read-out: percent inhibition
# SF-268 = experiment: NCI-60 antiproliferative screening; type: cell-based; conditions: Homo sapiens, SF-268, read-out: percent inhibition
# MDA-MB-231/ATCC = experiment: NCI-60 antiproliferative screening; type: cell-based; conditions: Homo sapiens, MDA-MB-231, read-out: percent inhibition
# MDA-MB-435 = experiment: NCI-60 antiproliferative screening; type: cell-based; conditions: Homo sapiens, MDA-MB-435, read-out: percent inhibition
# EKVX = experiment: NCI-60 antiproliferative screening; type: cell-based; conditions: Homo sapiens, read-out: percent inhibition
# SN12C = experiment: NCI-60 antiproliferative screening; type: cell-based; conditions: Homo sapiens, read-out: percent inhibition
# RPMI-8226 = experiment: NCI-60 antiproliferative screening; type: cell-based; conditions: Homo sapiens, RPMI-8226, read-out: percent inhibition
# UACC-62 = experiment: NCI-60 antiproliferative screening; type: cell-based; conditions: Homo sapiens, UACC-62, read-out: percent inhibition
# A498 = experiment: NCI-60 antiproliferative screening; type: cell-based; conditions: Homo sapiens, A498, read-out: percent inhibition
# DU-145 = experiment: NCI-60 antiproliferative screening; type: cell-based; conditions: Homo sapiens, DU-145, read-out: percent inhibition
# KM12 = experiment: NCI-60 antiproliferative screening; type: cell-based; conditions: Homo sapiens, KM12, read-out: percent inhibition
# HS 578T = experiment: NCI-60 antiproliferative screening; type: cell-based; conditions: Homo sapiens, read-out: percent inhibition
# BT-549 = experiment: NCI-60 antiproliferative screening; type: cell-based; conditions: Homo sapiens, BT-549, read-out: percent inhibition
# HDAC9 = HDAC9 (Homo sapiens, UniProt Q9UKV0); experiment: In vitro HDAC enzyme assay; type: biochemical
# HDAC9, sequence (Q9UKV0 whole entry): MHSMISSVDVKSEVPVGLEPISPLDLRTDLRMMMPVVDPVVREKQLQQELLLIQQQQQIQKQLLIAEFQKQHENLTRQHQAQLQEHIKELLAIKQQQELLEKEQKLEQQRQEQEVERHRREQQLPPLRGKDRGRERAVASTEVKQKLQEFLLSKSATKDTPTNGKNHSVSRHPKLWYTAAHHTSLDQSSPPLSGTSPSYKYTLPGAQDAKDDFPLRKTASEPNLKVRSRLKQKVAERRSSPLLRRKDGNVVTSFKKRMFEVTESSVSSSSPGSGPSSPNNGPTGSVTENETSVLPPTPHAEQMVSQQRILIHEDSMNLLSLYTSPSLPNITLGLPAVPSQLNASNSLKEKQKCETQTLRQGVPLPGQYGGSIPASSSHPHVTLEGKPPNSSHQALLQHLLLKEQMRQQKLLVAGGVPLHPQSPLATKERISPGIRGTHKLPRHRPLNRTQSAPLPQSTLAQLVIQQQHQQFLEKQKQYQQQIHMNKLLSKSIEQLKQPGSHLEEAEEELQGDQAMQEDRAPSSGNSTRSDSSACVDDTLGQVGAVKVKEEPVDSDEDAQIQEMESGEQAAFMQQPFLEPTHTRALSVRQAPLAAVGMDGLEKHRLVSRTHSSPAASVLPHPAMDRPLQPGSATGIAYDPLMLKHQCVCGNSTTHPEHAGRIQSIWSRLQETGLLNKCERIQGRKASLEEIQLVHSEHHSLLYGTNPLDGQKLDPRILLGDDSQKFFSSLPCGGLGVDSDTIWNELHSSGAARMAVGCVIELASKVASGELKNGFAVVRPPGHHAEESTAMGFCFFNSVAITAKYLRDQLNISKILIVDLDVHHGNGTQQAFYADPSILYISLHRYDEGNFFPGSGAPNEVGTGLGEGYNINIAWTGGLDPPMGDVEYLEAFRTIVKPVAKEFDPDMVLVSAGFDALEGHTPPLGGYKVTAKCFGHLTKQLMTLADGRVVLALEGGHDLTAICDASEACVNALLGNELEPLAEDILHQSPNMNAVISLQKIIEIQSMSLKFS
# TK-10 = experiment: NCI-60 antiproliferative screening; type: cell-based; conditions: Homo sapiens, TK-10, read-out: percent inhibition
# HCT-15 = experiment: NCI-60 antiproliferative screening; type: cell-based; conditions: Homo sapiens, HCT-15, read-out: percent inhibition
# NCI-H322M = experiment: NCI-60 antiproliferative screening; type: cell-based; conditions: Homo sapiens, read-out: percent inhibition
# HOP-92 = experiment: NCI-60 antiproliferative screening; type: cell-based; conditions: Homo sapiens, HOP-92, read-out: percent inhibition
# [1] = system: normal bone marrow cells HS-5; experiment: Cell viability assay; type: cell-based; conditions: 72 h, read-out: Antiproliferative IC50 HS-5
# In short: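 Cells grown in IMDM with 20% FBS, 100 U per mL penicillin and 100 μg per mL streptomycin, then plated in 96-well format. Test compound exposure was 72 h. Alamar blue solution (1 mM, as added) was then applied for a further 5–6 h, and […] was read at 530/590 nm. Data were normalized to vehicle, as means of three independent measurements (standard errors <20%), and IC50 was calculated.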
# HDAC2 = HDAC2 (Homo sapiens, UniProt Q92769); experiment: In vitro HDAC enzyme assay; type: biochemical
# HDAC2, sequence (Q92769 whole entry): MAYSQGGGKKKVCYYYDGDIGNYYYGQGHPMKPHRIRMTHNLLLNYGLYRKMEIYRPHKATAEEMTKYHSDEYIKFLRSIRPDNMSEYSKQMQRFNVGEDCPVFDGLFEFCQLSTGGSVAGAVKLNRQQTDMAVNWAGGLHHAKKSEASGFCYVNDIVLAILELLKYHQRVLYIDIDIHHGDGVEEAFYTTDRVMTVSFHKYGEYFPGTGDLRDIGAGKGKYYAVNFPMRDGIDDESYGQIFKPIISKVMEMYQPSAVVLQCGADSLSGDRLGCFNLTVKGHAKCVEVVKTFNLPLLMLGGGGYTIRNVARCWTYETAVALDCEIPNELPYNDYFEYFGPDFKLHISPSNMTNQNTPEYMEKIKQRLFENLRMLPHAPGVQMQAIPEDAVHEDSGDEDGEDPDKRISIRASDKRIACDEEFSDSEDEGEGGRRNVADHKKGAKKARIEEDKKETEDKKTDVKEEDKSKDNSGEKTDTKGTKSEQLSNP
# MDA-MB-468 = experiment: NCI-60 antiproliferative screening; type: cell-based; conditions: Homo sapiens, MDA-MB-468, read-out: percent inhibition
# HCC-2998 = experiment: NCI-60 antiproliferative screening; type: cell-based; conditions: Homo sapiens, HCC 2998, read-out: percent inhibition
# SR = experiment: NCI-60 antiproliferative screening; type: cell-based; conditions: Homo sapiens, read-out: percent inhibition
# [2] = system: fifty-nine cancer cell lines; experiment: NCI-60 antiproliferative screening, panel summary; type: cell-based; conditions: read-out: percent inhibition of 55 cell lines
# HDAC6 = HDAC6 (Homo sapiens, UniProt Q9UBN7); experiment: In vitro HDAC enzyme assay; type: biochemical
# HDAC6, sequence (Q9UBN7 whole entry): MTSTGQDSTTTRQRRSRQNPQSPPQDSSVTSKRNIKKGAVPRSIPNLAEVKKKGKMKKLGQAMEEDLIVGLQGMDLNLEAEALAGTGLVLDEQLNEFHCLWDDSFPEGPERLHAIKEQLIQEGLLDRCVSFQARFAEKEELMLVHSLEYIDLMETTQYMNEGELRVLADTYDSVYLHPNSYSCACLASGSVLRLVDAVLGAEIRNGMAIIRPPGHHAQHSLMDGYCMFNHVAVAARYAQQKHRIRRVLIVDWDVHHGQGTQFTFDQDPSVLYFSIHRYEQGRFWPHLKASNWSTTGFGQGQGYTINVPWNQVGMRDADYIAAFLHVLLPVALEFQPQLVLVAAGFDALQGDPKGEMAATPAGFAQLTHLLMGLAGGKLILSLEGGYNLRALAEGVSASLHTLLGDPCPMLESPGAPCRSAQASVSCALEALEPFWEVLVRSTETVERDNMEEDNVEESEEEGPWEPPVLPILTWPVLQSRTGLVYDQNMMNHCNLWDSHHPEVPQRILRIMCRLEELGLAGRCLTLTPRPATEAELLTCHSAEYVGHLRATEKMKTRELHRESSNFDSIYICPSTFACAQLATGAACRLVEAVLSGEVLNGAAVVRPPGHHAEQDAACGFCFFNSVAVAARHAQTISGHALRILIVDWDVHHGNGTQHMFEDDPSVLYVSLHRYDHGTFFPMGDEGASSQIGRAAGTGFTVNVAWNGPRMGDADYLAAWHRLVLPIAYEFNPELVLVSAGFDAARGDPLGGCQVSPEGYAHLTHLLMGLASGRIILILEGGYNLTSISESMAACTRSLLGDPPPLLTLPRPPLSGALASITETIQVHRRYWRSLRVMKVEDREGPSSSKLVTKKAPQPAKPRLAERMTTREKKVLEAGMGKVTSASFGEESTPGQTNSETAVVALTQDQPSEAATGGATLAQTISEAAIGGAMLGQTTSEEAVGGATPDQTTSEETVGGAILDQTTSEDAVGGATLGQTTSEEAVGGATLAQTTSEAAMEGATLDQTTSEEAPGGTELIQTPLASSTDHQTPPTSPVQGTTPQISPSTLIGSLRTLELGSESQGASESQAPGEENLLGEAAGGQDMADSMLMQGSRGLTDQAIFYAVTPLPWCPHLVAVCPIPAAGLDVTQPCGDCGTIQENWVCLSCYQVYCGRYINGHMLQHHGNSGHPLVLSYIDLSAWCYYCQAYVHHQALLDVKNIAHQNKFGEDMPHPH
# OVCAR-4 = experiment: NCI-60 antiproliferative screening; type: cell-based; conditions: Homo sapiens, OVCAR-4, read-out: percent inhibition
# [3] = system: melanoma cell line SK-MEL-2; experiment: Cell viability assay; type: cell-based; conditions: Homo sapiens, SK-MEL-2, 72 h, read-out: Antiproliferative IC50 SK-MEL-2
# A549/ATCC = experiment: NCI-60 antiproliferative screening; type: cell-based; conditions: Homo sapiens, A549, read-out: percent inhibition
# HDAC3 = HDAC3 (Homo sapiens, UniProt O15379); experiment: In vitro HDAC enzyme assay; type: biochemical
# HDAC3, sequence (O15379 whole entry): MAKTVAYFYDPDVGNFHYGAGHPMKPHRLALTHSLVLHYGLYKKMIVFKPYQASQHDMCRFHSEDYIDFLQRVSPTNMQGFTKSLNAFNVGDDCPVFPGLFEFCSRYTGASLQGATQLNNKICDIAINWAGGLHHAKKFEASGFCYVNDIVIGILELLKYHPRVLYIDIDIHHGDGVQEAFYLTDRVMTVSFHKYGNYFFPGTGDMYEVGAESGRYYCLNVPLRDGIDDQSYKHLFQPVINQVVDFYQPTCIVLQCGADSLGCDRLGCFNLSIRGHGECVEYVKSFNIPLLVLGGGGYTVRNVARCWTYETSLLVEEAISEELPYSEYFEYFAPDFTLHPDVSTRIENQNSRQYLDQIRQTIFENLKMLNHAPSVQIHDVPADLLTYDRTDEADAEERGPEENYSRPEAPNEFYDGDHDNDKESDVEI
# HDAC3, sequence (Q9Y618 395-489 partner limits assumed): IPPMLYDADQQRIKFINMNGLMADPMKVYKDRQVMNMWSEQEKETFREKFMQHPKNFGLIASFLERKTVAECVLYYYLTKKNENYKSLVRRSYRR
# NCI-H226 = experiment: NCI-60 antiproliferative screening; type: cell-based; conditions: Homo sapiens, NCI-H226, read-out: percent inhibition
# SNB-75 = experiment: NCI-60 antiproliferative screening; type: cell-based; conditions: Homo sapiens, SNB-75, read-out: percent inhibition
# HDAC1 = HDAC1 (Homo sapiens, UniProt Q13547); experiment: In vitro HDAC enzyme assay; type: biochemical
# HDAC1, sequence (Q13547 whole entry): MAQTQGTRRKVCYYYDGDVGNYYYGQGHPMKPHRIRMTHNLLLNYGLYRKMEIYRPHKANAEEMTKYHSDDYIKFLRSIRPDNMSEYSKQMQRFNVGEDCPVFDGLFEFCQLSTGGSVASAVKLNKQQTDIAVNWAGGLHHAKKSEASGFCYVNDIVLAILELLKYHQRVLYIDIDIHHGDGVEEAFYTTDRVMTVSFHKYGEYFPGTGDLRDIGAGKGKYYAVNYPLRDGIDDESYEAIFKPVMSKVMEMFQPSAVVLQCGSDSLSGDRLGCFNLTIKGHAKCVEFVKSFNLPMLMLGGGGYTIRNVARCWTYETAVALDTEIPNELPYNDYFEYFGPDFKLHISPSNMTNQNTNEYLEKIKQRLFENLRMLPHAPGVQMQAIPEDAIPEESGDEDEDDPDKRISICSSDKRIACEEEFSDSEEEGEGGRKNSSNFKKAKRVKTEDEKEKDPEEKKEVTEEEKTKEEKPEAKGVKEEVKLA
# NCI-H23 = experiment: NCI-60 antiproliferative screening; type: cell-based; conditions: Homo sapiens, NCI-H23, read-out: percent inhibition
# 786-0 = experiment: NCI-60 antiproliferative screening; type: cell-based; conditions: Homo sapiens, 786-0, read-out: percent inhibition
# HDAC11 = HDAC11 (Homo sapiens, UniProt Q96DB2); experiment: In vitro HDAC enzyme assay; type: biochemical
# HDAC11, sequence (Q96DB2 whole entry): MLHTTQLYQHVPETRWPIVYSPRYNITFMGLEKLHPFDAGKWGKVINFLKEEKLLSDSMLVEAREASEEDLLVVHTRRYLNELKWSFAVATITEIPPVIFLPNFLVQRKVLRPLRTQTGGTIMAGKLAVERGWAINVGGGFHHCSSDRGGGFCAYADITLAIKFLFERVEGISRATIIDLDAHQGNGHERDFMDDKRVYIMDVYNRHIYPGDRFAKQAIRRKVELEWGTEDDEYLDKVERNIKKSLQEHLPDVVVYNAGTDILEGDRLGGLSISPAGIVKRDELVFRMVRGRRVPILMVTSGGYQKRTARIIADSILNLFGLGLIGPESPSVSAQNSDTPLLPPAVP
smiles,measurement,setting,value
"COc1ccc(CN2[C@@H](C(=O)NCCCCCCC(=O)NO)Cc3c([nH]c4ccccc34)[C@@H]2C2CC2)cc1 [Compound 13d, (1S,3R)-1-Cyclopropyl-N-(7-(hydroxyamino)-7-oxoheptyl)-2-(4-methoxybenzyl)-2,3,4,9-tetrahydro-1H-pyrido[3,4-b]indole-3-carboxamide]",inhibition at 10 µM,UO-31,92.3%
same,inhibition at 10 µM,SK-MEL-2,100%
same,inhibition at 10 µM,MCF7,93.6%
same,inhibition at 10 µM,NCI/ADR-RES,38%
same,inhibition at 10 µM,SW-620,100%
same,inhibition at 10 µM,OVCAR-5,100%
same,inhibition at 10 µM,HL60,96.6%
same,inhibition at 10 µM,SF-268,85.5%
same,inhibition at 10 µM,MDA-MB-231/ATCC,100%
same,inhibition at 10 µM,MDA-MB-435,100%
same,inhibition at 10 µM,EKVX,83.2%
same,inhibition at 10 µM,SN12C,92.2%
same,inhibition at 10 µM,RPMI-8226,84.3%
same,inhibition at 10 µM,UACC-62,100%
same,inhibition at 10 µM,A498,100%
same,inhibition at 10 µM,DU-145,90.6%
same,inhibition at 10 µM,KM12,87.5%
same,inhibition at 10 µM,HS 578T,100%
same,inhibition at 10 µM,BT-549,74.5%
same,IC50,HDAC9,> 50000 nM
same,activity for HDAC9 (in words),HDAC9,no activity
same,inhibition at 10 µM,TK-10,100%
same,inhibition at 10 µM,HCT-15,91.2%
same,inhibition at 10 µM,NCI-H322M,90.5%
same,inhibition at 10 µM,HOP-92,100%
same,IC50,[1],> 50000 nM
same,IC50,HDAC2,23.5 ± 1.03 nM
same,inhibition at 10 µM,MDA-MB-468,95.9%
same,inhibition at 10 µM,HCC-2998,100%
same,inhibition at 10 µM,SR,84%
same,inhibition at 10 µM,[2],> 80%
same,IC50,HDAC6,4.5 ± 0.21 nM
same,inhibition at 10 µM,OVCAR-4,59.4%
same,IC50,[3],480 ± 10 nM
same,inhibition at 10 µM,A549/ATCC,82.7%
same,IC50,HDAC3,32.1 ± 1.44 nM
same,inhibition at 10 µM,NCI-H226,71.9%
same,inhibition at 10 µM,SNB-75,89.8%
same,IC50,HDAC1,8.73 ± 0.46 nM
same,inhibition at 0.5 µM,"HDAC1; read-out: Inhibition% (inhibition rate, IR) against HDAC1, at a concentration of 500 nM, duplicate",99.2%
same,inhibition at 10 µM,NCI-H23,100%
same,inhibition at 10 µM,786-0,82.7%
same,IC50,HDAC11,1800 ± 106 nM
same,inhibition of HDAC11 (in words),HDAC11,weak inhibition
